We go through five molecules from ChEMBL document CHEMBL1240504, “Synthesis of substituted thieno[2,3-d]pyrimidine-2,4-dithiones and their S-glycoside analogues as potential antiviral and antibacterial agents” (Eur J Med Chem, 2010).

Structures are written as SMILES. Values after ≈ are worked out from the molar mass of the structure shown.

For series [1], the system named is Human alphaherpesvirus 1. The experiment in a line: Antiviral activity against HSV1 infected in african green monkey Vero cells assessed as minimum antiviral concentration after 6 hrs. In kind it is functional. In a few lines:
(§1)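 Modified plaque reduction in 96-well trays with no thickening overlay. Compounds dissolved in DMSO and diluted into medium, then serially diluted and added in triplicate to confluent Vero monolayers. Titred HSV-1 added in medium with 10% calf serum. Incubated 6 h at 37 °C, 5% CO2. Cells fixed with 3.7% formaldehyde and examined visually. The end-point concentration was taken from the dilution series.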

Series [2] relates to Human alphaherpesvirus 1. As to the kind of experiment: Antiviral activity against HSV1 infected in african green monkey Vero cells after 6 hrs by plaque reduction assay. Type of series: functional. Also noted: scale not given: the % may be the effect or the level left. In a few lines: as §1
In general terms: Plaque reduction counts the foci of infection that form in a cell layer.

The test system of series [3] is Pseudomonas putida. As to the kind of experiment: Antibacterial activity against ampicillin-resistant Pseudomonas putida MTCC 1072 at 128 mg/ml after 16 hrs by disk diffusion test. In kind it is functional. Also on record: dose or concentration left out as unconfirmed. Conditions: MTCC 1072, 16 h, read-out: IZ. (In general: In agar diffusion tests the substance spreads into inoculated agar from a disc or well.)

For series [4], the system named is Staphylococcus aureus. As to the kind of experiment: Antibacterial activity against Staphylococcus aureus MTCC 1144 at 64 mg/ml after 16 hrs by disk diffusion test. In kind it is functional. The note with it: MTCC 1144, 16 h, read-out: IZ. In a few lines: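 Disk diffusion (zone of inhibition). Bacterial isolate spread evenly over an agar plate. A filter disk carrying a known amount of compound was placed on the surface and the compound left to diffuse. The inhibition zone in the lawn was read after 16 h incubation.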

The next series concerns Vero. The experiment in a line: Cytotoxicity against african green monkey Vero cells assessed as loss of monolayer present around the plaques. Type of series: cell-based. Conditions: Chlorocebus sabaeus. In a few lines: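 Vero monolayers in serial-dilution trays with HSV-1, run in triplicate, 6 h at 37 °C, 5% CO2. Cells fixed with 3.7% formaldehyde and examined visually. IC50 is the concentration giving about 50% loss of the monolayer around HSV-1 plaques.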

The subject of another series is CCRF-CEM. As to the kind of experiment: Cytotoxicity against […] human CEM cells after 6 days by XTT assay. In kind it is cell-based. The note with it: 144 h. A digest of the protocol:
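Uninfected CEM cultures given serial compound dilutions (DMSO, 1:200 final dilution). Incubated 6 days at 37 °C, 5% CO2, then read by XTT formazan. IC50 is the molar concentration causing 50% inhibition of cell growth.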
In general terms: Formazan colour is commonly taken as a measure of viable cells.

For series [5], the system named is Escherichia coli. As to the kind of experiment: Antibacterial activity against Escherichia coli MTCC 41 at 64 mg/ml after 16 hrs by disk diffusion test. In kind it is functional. Also on record: dose or concentration left out as unconfirmed. The note with it: MTCC 41, 16 h, read-out: IZ.
Series [6] can be described thus: Therapeutic index, ratio of IC50 for human CEM cells to EC50 for HIV1. Type of series: cell-based, CCRF-CEM. Conditions: read-out: Ratio IC50/EC50. In a few lines:
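CEM T4 lymphocytes, with or without HIV-1, were incubated with serially diluted compounds (DMSO solution diluted 1:100 in medium; 1:200 final dilution after cells and virus were added) at 37 °C in 5% CO2 for 6 days. Controls were untreated and AZT-treated. Read-out was XTT formazan, measured spectrophotometrically plus microscopy. EC50 is 50% protection from cytopathic effect; IC50 is 50% growth inhibition in uninfected cultures.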

Series [7] relates to Escherichia coli. The experiment in a line: Antibacterial activity against Escherichia coli MTCC 41 at 128 mg/ml after 16 hrs by disk diffusion test. In kind it is functional. Also noted: dose or concentration left out as unconfirmed. Conditions: MTCC 41, 16 h, read-out: IZ.
In series [8] the test system is Escherichia coli. As to the kind of experiment: Antibacterial activity against Escherichia coli MTCC 41 after 12 to 16 hrs by turbidity assay. Type of series: functional. In a few lines:
(§2)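 Broth dilution MIC in LB broth. Tubes inoculated, incubated 12–16 h and scored by eye for turbidity (growth) versus clear (no growth).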

The subject of series [9] is Human immunodeficiency virus 1. As to the kind of experiment: Antiviral activity against HIV1 infected in human CEM cells assessed as protection against virus-induced cytopathic effect after 6 days by XTT assay. Conditions: Human immunodeficiency virus 1, CCRF-CEM, 144 h. Type of series: functional, organism-based. In a few lines: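 CEM T4 lymphocytes received serially diluted compounds (DMSO stock diluted 1:100 in medium, 1:200 final dilution), then HIV-1. Incubated 6 days at 37 °C, 5% CO2. Formazan read spectrophotometrically after XTT, with microscopic check for viable cells. EC50 is the concentration giving 50% protection against the HIV cytopathic effect. AZT-treated wells served as positive control.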

Series [10] has as its system Staphylococcus aureus. As to the kind of experiment: Antibacterial activity against Staphylococcus aureus MTCC 1144 at 128 mg/ml after 16 hrs by disk diffusion test. Also noted: dose or concentration left out as unconfirmed. Type of series: functional. Conditions: MTCC 1144, 16 h, read-out: IZ.
Series [11] relates to Pseudomonas putida. The experiment in a line: Antibacterial activity against ampicillin-resistant Pseudomonas putida MTCC 1072 at 64 mg/ml after 16 hrs by disk diffusion test. The note with it: MTCC 1072, 16 h, read-out: IZ. Also noted: dose or concentration left out as unconfirmed. Type of series: functional.
The test system of series [12] is Pseudomonas putida. The experiment in a line: Antibacterial activity against ampicillin-resistant Pseudomonas putida MTCC 1072 after 12 to 16 hrs by turbidity assay. Type of series: functional. In a few lines:
as §2

Series [13] deals with Staphylococcus aureus. The experiment in a line: Antibacterial activity against Staphylococcus aureus MTCC 1144 after 12 to 16 hrs by turbidity assay. In kind it is functional. In a few lines: as §2

One may read the IC50 as the point on the concentration scale where inhibition reaches its midpoint. One may read the MIC as the smallest concentration in the dilution series that meets the test's criterion for growth inhibition. Broadly, the EC50 is the concentration that produces a half-maximal response. In the case of `OC[C@H]1O[C@@H](Sc2nc3sc4c(c3c(=S)[nH]2)CCCC4)[C@@H](O)[C@@H]1O`, in the series on Human alphaherpesvirus 1 [1], the MAC stood at 0.29 µM. In the series with Human alphaherpesvirus 1 [2], this molecule gave an Activity of 30%. The zone of inhibition in the series on Pseudomonas putida [3] was greater than 3 mm; in the series with Escherichia coli [5], greater than 2 mm; with Escherichia coli [7] it was greater than 3 mm; in the series on Staphylococcus aureus [10], greater than 2 mm; with Pseudomonas putida [11], greater than 3 mm. The zone of inhibition at 64000 µg/mL in the series with Staphylococcus aureus [4] is greater than 2 mm. Moreover, the half-inhibitory concentration (IC50) was greater than 1700 nM in the series with Vero and greater than 100 µM in the series with CCRF-CEM. In addition, the selectivity ratio in series [6] was greater than 1. Moreover, the minimum inhibitory concentration (MIC) against Escherichia coli [8] was 128 µg/mL (≈ 331 µM); against Pseudomonas putida [12], 64 µg/mL (≈ 166 µM); against Staphylococcus aureus [13], greater than 128 µg/mL. Moreover, in [9], the EC50 is greater than 100 µM.

Consider `OC[C@H]1O[C@@H](Sc2nc3sc4c(c3c(=S)[nH]2)CCCCC4)[C@@H](O)[C@@H]1O`, for which the MAC with Human alphaherpesvirus 1 [1] came to 0.21 µM. The molecule also came in with an Activity in the series on Human alphaherpesvirus 1 [2] of 24%. Also, the zone of inhibition in the series on Pseudomonas putida [3] is greater than 3 mm; in the series with Escherichia coli [5], greater than 2 mm; in the series with Escherichia coli [7], greater than 3 mm; in the series on Staphylococcus aureus [10], greater than 3 mm; in the series on Pseudomonas putida [11], greater than 2 mm. Besides, the zone of inhibition at 64000 µg/mL in the series with Staphylococcus aureus [4] is greater than 2 mm. Further, the IC50 with Vero is greater than 1460 nM; in the series with CCRF-CEM it was greater than 100 µM. Also, in series [6], the selectivity ratio is greater than 1. Moreover, the minimum inhibitory concentration (MIC) with Escherichia coli [8], with Pseudomonas putida [12] and in the series on Staphylococcus aureus [13] was 128 µg/mL (≈ 320 µM) each time. Besides, the EC50 in series [9] was greater than 100 µM.

On to `CC(=O)OC[C@H]1O[C@@H](Sc2nc3sc4c(c3c(=S)[nH]2)CCCC4)[C@H](OC(C)=O)[C@@H](OC(C)=O)[C@@H]1OC(C)=O`, for which, in the series with Human alphaherpesvirus 1 [2], the Activity is given as 0%. Further, the zone of inhibition in the series with Pseudomonas putida [3] was greater than 2 mm; with Escherichia coli [5] it was less than 1 mm; in the series with Escherichia coli [7], greater than 2 mm; in the series with Staphylococcus aureus [10], less than 1 mm; in the series on Pseudomonas putida [11], greater than 2 mm. Moreover, the zone of inhibition at 64000 µg/mL with Staphylococcus aureus [4] is less than 1 mm. For the same molecule, the figures for the IC50 with Vero and in the series on CCRF-CEM were 560 nM and greater than 100 µM, respectively. Also, the selectivity ratio in series [6] was greater than 1. Moreover, the MIC with Escherichia coli [8], in the series on Pseudomonas putida [12] and against Staphylococcus aureus [13] was greater than 128 µg/mL each time. For the same molecule, the EC50 in [9] is greater than 100 µM.

Molecule `OC[C@H]1O[C@@H](Sc2nc3sc4c(c3c(=S)[nH]2)CCCC4)[C@H](O)[C@@H](O)[C@@H]1O` displayed an Activity with Human alphaherpesvirus 1 [2] of 0%. Further, the zone of inhibition is greater than 3 mm with Pseudomonas putida [3]; less than 1 mm with Escherichia coli [5]; less than 1 mm with Escherichia coli [7]; less than 1 mm with Staphylococcus aureus [10]; less than 1 mm in the series on Pseudomonas putida [11]. Also, in the series on Staphylococcus aureus [4], the zone of inhibition at 64000 µg/mL was less than 1 mm. Besides, the IC50 is 610 nM in the series with Vero and greater than 100 µM with CCRF-CEM. Besides, the selectivity ratio in series [6] is greater than 1. Moreover, the MIC in the series with Escherichia coli [8] was greater than 128 µg/mL; in the series on Pseudomonas putida [12], 128 µg/mL (≈ 307 µM); in the series with Staphylococcus aureus [13] it was greater than 128 µg/mL. Besides, the EC50 in series [9] is greater than 100 µM.

Turning to `C[C@@]1(CO)[C@H](O)CC[C@@]2(C)[C@H]1CC[C@H]1C[C@@H]3C[C@@]12CC[C@]3(O)CO` [APHIDICOLIN], the MAC in the series on Human alphaherpesvirus 1 [1] came to 0.02 µM. The molecule further yielded an Activity with Human alphaherpesvirus 1 [2] of 100%. Also, in the series with Vero, the IC50 was determined as 580 nM.
